ChEMBL document CHEMBL2346603, “Discovery of potent dipeptidyl peptidase IV inhibitors through pharmacophore hybridization and hit-to-lead optimization” (Bioorg Med Chem, 2013)
Activity calls are given as the source filed them. No cut-off for these calls is given here.

Experiments:
[1] = Oral bioavailability in Sprague-Dawley rat at 30 mg/kg by LC-MS/MS analysis; format: ADME, organism-based; details: in vivo
Method in brief: (§1)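 Adult male SD rats (n = 4/group) got a single dose of compound in distilled water, orally or by injection. Blood (100–200 µL) was drawn from the orbit at 11 time points over 24 h. Blood drug levels were measured by LC–MS/MS.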

[2] = Half life in Sprague-Dawley rat blood at 30 mg/kg, po by LC-MS/MS analysis; format: ADME, organism-based; design: dose 30 mg/kg, route oral; details: whole blood; method in brief: as §1
[3] = Apparent clearance in Sprague-Dawley rat blood at 10 mg/kg, iv by LC-MS/MS analysis; format: ADME, organism-based; design: dose 10 mg/kg, route intravenous; details: whole blood, read-out: CL(app) (converted); method in brief: as §1
[4] = Mean residence time (0 to infinity) in Sprague-Dawley rat blood at 30 mg/kg, po by LC-MS/MS analysis; format: ADME, organism-based; design: dose 30 mg/kg, route oral; details: whole blood; method in brief: as §1
[5] = Apparent volume of distribution in Sprague-Dawley rat blood at 10 mg/kg, iv by LC-MS/MS analysis; format: ADME, organism-based; design: dose 10 mg/kg, route intravenous; details: whole blood, read-out: Vz; method in brief: as §1
[6] = target: Dipeptidyl peptidase 8 (Homo sapiens) (UniProt Q6V1X1); assay: Inhibition of DPP8 (unknown origin) up to 10 uM
Method in brief: (§2)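 Compounds were serially diluted from DMSO into 20 mM Tris pH 7.4, 20 mM KCl, 0.1 mg/mL BSA. Enzyme was pre-incubated with compound for 10 min at ambient temperature. Reaction was started with Gly-Pro-AMC (10 µM final). Fluorescence (ex 400/em 505 nm) was read kinetically for 5–10 min or at a 10 min endpoint.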

[7] = AUC (0 to infinity) in Sprague-Dawley rat blood at 30 mg/kg, po by LC-MS/MS analysis; format: ADME, organism-based; design: time infinity, dose 30 mg/kg, route oral; details: whole blood; method in brief: as §1
[8] = target: Dipeptidyl peptidase 9 (Homo sapiens) (UniProt Q86TI2); assay: Inhibition of DPP9 (unknown origin) up to 10 uM; method in brief: as §2
[9] = Inhibition of CYP3A (unknown origin) up to 30 uM; format: ADME; details: human

Sequence of Dipeptidyl peptidase 8 (Homo sapiens) (Q6V1X1 whole entry, looked up): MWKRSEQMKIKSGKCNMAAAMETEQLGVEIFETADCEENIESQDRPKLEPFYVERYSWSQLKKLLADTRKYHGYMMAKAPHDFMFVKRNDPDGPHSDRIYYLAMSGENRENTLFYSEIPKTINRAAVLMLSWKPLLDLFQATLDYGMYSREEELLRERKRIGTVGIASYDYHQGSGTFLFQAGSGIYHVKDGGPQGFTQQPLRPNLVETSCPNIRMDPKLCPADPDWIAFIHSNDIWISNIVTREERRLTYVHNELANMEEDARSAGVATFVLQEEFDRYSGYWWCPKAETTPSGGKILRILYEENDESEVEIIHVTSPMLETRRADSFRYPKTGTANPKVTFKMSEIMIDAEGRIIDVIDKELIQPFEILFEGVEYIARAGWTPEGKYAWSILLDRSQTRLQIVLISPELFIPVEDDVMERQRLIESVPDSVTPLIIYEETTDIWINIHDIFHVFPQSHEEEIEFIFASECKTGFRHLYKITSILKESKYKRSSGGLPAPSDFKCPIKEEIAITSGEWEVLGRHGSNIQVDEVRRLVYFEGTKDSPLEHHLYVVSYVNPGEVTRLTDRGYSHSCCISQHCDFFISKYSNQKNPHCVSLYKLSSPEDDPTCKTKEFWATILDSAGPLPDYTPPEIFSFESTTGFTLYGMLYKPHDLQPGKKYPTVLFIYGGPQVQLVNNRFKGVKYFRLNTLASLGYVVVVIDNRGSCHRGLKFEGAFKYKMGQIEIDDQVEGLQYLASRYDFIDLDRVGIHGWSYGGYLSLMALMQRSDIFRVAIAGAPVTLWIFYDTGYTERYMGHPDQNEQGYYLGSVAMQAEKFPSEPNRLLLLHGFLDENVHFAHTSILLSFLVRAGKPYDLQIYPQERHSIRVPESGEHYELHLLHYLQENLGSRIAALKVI
Sequence of Dipeptidyl peptidase 9 (Homo sapiens) (Q86TI2 2-863 limits assumed): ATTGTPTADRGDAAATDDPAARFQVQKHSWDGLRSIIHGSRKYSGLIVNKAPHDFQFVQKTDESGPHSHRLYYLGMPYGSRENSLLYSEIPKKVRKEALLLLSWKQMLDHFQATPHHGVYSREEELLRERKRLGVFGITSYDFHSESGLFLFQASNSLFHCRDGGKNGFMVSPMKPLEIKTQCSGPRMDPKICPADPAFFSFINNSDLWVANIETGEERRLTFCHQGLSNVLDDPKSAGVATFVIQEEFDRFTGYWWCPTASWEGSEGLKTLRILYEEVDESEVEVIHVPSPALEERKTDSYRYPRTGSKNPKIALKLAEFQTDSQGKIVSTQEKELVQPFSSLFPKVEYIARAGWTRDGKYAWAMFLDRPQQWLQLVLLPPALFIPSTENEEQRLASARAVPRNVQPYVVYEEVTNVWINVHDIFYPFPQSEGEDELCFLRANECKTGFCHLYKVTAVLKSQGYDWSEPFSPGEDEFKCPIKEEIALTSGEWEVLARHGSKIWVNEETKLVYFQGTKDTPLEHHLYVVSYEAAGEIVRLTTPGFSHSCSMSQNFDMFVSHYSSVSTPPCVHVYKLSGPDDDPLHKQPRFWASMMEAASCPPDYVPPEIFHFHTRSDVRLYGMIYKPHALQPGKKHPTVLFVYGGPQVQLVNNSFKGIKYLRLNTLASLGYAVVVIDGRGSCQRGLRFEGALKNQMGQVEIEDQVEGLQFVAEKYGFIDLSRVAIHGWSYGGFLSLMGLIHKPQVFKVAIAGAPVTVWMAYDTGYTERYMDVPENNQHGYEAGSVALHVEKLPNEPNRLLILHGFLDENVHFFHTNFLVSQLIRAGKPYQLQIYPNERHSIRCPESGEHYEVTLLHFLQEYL

Row | bioavailability [1] [%] | half-life [2] [h] | clearance [3] [mL/min/kg] | MRT inf [4] [h] | Vd [5] [L/kg] | inhibition [6] | AUC(0-inf) [7] [ng·h/mL] | inhibition [8] | inhibition (INH) [9] | Compound
1 | 41 | 2 | – | – | – | – | – | – | – | N#Cc1ccccc1Cn1c(N2CCC[C@@H](N)C2)nc2c(Br)c[nH]c2c1=O
2 | 82.9 | 4.9 | 16.7 | 8.3 | 4 | inactive | 25300 | inactive | Not Active | CC#CCn1c(N2CCC[C@@H](N)C2)nc2ccn(Cc3nc(C)c4ccccc4n3)c2c1=O
